According to PMC10392308 (Journal of Enzyme Inhibition and Medicinal Chemistry, 2023):
Converted amounts (≈) assume the structure as drawn.

What was measured:
HCT-116 = experiment: MTT antiproliferative assay, HCT-116; assay type: cell-based; settings: Homo sapiens, HCT-116, 48 h, read-out: IC50 values, HCT-116, MTT, 48 h
zebrafish embryos = experiment: Zebrafish embryonic acute toxicity test; assay type: in vivo
In short: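 Normally developed embryos at 6 hpf were placed in 24-well plates, six per well, and exposed for three days to test compound at 0.1, 0.15, 0.2, 0.3 and 0.5 μM, with a 0.5% DMSO blank. Hatching (shell without membrane) and death (cardiac arrest) were scored every 24 h. Incubation rate = hatched/total embryos × 100%, and mortality = dead/total × 100%.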

MMP-9 = experiment: ELISA for the expression of MMP-9 in MGC-803 cells; assay type: cell-based, human; settings: for Effect on the expression of MMP-9: MGC-803, 0.1, 0.5, 1 µM; for MMP-9 expression: control 18.6 ng/ml
VEGF [1] = experiment: ELISA for the expression of VEGF in MGC-803 cells; assay type: cell-based, human; settings: for Effect on the expression of VEGF: MGC-803, 0.1, 0.5, 1 µM, hypoxia or not
In short: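 The hypoxia arm used 100 µM CoCl2·6H2O (1% O2) and was run beside 21% O2 cultures. MGC-803 cells were exposed 24 h to test compound at 0.1, 0.5 or 1 µM, with a 0.1% DMSO blank and a positive control. Supernatants were spun at 1000 × g for 20 min at 4 °C, and VEGF was quantified by human VEGF ELISA kit.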

[2] = Water solubility determination using HPLC; assay type: physicochemical; settings: 37 °C, thermodynamic from solid
In short: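 […] were sonicated 10 min at 37 °C. After standing 1 h, the clear upper liquid was membrane-filtered and injected on HPLC. Water solubility was calculated from peak area using the regression equation.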

MGC-803 cells [3] = experiment: Apoptosis assay with flow cytometry; assay type: cell-based, human; settings: MGC-803, 18 h, highest value reached; blank control 8.2
MGC-803 cells [4] = experiment: Cell cycle analysis with flow cytometry; assay type: cell-based, human; settings: for Cells in S phase: DMSO 20.59%; for Cells in G1 phase: DMSO 64.36%; for Phase in which the cell cycle is blocked: MGC-803, 18 h
zebrafish larvae = experiment: Zebrafish adult fish; assay type: in vivo; settings: for Concentrations causing acute toxicity in zebrafish larvae: in vivo
In short: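 Normally developed larvae at 3 dpf were placed in 24-well plates, six per well, and exposed to test compound at 0.1, 0.2, 0.3, 0.4 and 0.5 μM. Mortality was recorded at 24 h and 72 h.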

HCT116 cancer cells = experiment: In vivo anticancer effect in nude mice inoculated with HCT116 cells; design: species or system Balb/c nude mice; settings: for Tumour growth inhibition rate: by tumour weight; for Tumour weight / Tumour volume at the end of the administration: compound 2 2.5 and 1 mg/kg, 5-FU 10 mg/kg; for Tumour weight: p < 0.001 vs control; for Tumour volume at the end of the administration: p < 0.01 vs control
In short: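 Female Balb/c nude mice, 8 weeks old, received 0.1 ml of 1 × 10^8/mL HCT116 cells in the right armpit, six mice per group. At about 100 mm3 tumour, dosing began: i.p., 5 ml/kg, once every two days, vehicle 5% DMSO in soybean oil, with a vehicle group and a 5-FU group. Body weight and tumour diameters were taken every 3 d, with volume = A×B²/2. Inhibition = (1 − mean treated/control tumour weight) × 100%.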

tumour tissue = experiment: Haematoxylin-eosin staining; assay type: in vivo, nude mice; settings: compound 2 1 and 2.5 mg/kg, 5-FU 10 mg/kg; vs control group
In short: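 Female Balb/c nude mice (8 weeks) bore HCT116 xenografts from 1×10^8 cells/mL, 0.1 ml in the right armpit, six per group. Dosing was i.p. in 5% DMSO/soybean oil at 5 ml/kg, starting at ~100 mm3, for 20 days, with vehicle controls. Tumours collected after sacrifice and stained with haematoxylin-eosin; nuclei blue, cytoplasm red.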

TNF-α = experiment: ELISA detection of TNF-α in tumour mice; assay type: in vivo, nude mice; settings: serum, compound 2 1 and 2.5 mg/kg, 5-FU 10 mg/kg, vs control
In short: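 HCT116 xenografts (1×10^8 cells/mL, 0.1 ml, right armpit) in 8-week-old female Balb/c nude mice, six per group. Test compound given i.p. in 5% DMSO/soybean oil (5 ml/kg) from ~100 mm3 tumours for 20 days. At sacrifice, serum held 2 h, spun 1000 × g for 20 min, stored −80 °C. TNF-α measured by mouse ELISA kit, six sera per group, triplicate wells.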

VEGF [5] = experiment: Immunohistochemical detection of VEGF expression in tumour tissue; assay type: in vivo, nude mice; settings: compound 2 1 and 2.5 mg/kg, 5-FU 10 mg/kg; p < 0.0001 vs control
AGS = experiment: MTT antiproliferative assay, AGS; assay type: cell-based; settings: Homo sapiens, 48 h, read-out: IC50 values, AGS, MTT, 48 h

CC1=C(O)C(=O)C=C2C1=CC=C1[C@@]2(C)CC[C@@]2(C)[C@@H]3C[C@](C)(C(=O)OCCCCO)CC[C@]3(C)CC[C@]12C [Compound 3, 4-Hydroxybutyl (2 R,4aS,6aS,12bR,14aS,14bR)-10-hydroxy-2,4a,6a,9,12b,14a-hexamethyl-11-oxo-1,2,3,4,4a,5,6,6a,11,12b,13,14,14a,14b-tetradecahydropicene-2-carboxylate]
IC50 (HCT-116): 320 to 390 nM

CC1=C(O)C(=O)C=C2C1=CC=C1[C@@]2(C)CC[C@@]2(C)[C@@H]3C[C@](C)(C(=O)O)CC[C@]3(C)CC[C@]12C [celastrol, Celastrol, reference compound]
Death rate of zebrafish embryos (zebrafish embryos; 0.2 μM): 50%
Incubation (hatching) rate of zebrafish embryos (zebrafish embryos; 0.3 or 0.5 μM): zero
Incubation (hatching) rate of zebrafish embryos (zebrafish embryos; exposure concentrations of 0.1, 0.15, and 0.2 μM): more than 75%
Effect on the expression of MMP-9 (MMP-9): inhibited the expression of MMP-9 in MGC-803 cells in a concentration-dependent manner
Effect on the expression of VEGF (VEGF [1]): inhibited the expression of VEGF in a concentration-dependent manner
solubility at 1 h [2]: 6.2 µg/mL (≈ 13.8 µM)
Overall apoptosis rate (early apoptosis + late apoptosis) (MGC-803 cells [3]): 9.8%
Cells in S phase (MGC-803 cells [4]; 0.1 µM, 18 h, MGC-803): 19.18%
Cells in S phase (MGC-803 cells [4]; 1 µM, 18 h, MGC-803): 29.41%
Cells in G1 phase (MGC-803 cells [4]; 1 µM, 18 h, MGC-803): 52.96%
Phase in which the cell cycle is blocked (MGC-803 cells [4]): S phase
Concentrations causing acute toxicity in zebrafish larvae (zebrafish larvae): higher than 0.1 μM

O=c1[nH]cc(F)c(=O)[nH]1 [5-FU, 5-fluorouracil, reference compound]
Tumour growth inhibition rate (HCT116 cancer cells; 10 mg/kg intraperitoneally): 37.02%
Tumour weight (HCT116 cancer cells): significantly lower than that in the control group
Tumour volume at the end of the administration (HCT116 cancer cells): significantly smaller than that of the control
Morphological changes in tumour tissue (HE) (tumour tissue): tumour tissue structure was seriously damaged and the cell necrosis was obvious
TNF-α content of tumour mice (TNF-α): increased the TNF-α content significantly
VEGF expression in tumour tissue (immunohistochemistry) (VEGF [5]): downregulated the VEGF expression significantly

CC1=C(O)C(=O)C=C2C1=CC=C1[C@@]2(C)CC[C@@]2(C)[C@@H]3C[C@](C)(C(=O)OCCCO)CC[C@]3(C)CC[C@]12C [Compound 2, 3-Hydroxypropyl (2 R,4aS,6aS,12bR,14aS,14bR)-10-hydroxy-2,4a,6a,9,12b,14a-hexamethyl-11-oxo-1,2,3,4,4a,5,6,6a,11,12b,13,14,14a,14b-tetradecahydropicene-2-carboxylate]
IC50 (AGS): 330 nM
Acute toxicity for zebrafish embryos (zebrafish embryos; 0.1 μM): no acute toxicity
Incubation (hatching) rate of zebrafish embryos (zebrafish embryos; 0.15 μM): 25%
Hatching of zebrafish eggs (zebrafish embryos; 0.2 μM): no eggs hatched
Death rate of zebrafish embryos (zebrafish embryos; 0.5 μM, on the first day): 100%
Mortality of zebrafish embryos (zebrafish embryos; 0.5 μM, on the fourth day): 100%
MMP-9 expression (MMP-9; MGC-803, 0.5 µM): 10.04 ng/mL
MMP-9 expression (MMP-9; MGC-803, 1 µM): 9.64 ng/mL
Effect on the expression of MMP-9 (MMP-9): inhibited the expression of MMP-9 in MGC-803 cells in a concentration-dependent manner
Body weight during the treatment period (HCT116 cancer cells; 1 mg/kg): no significant changes of body weight
Body weight during the treatment period (HCT116 cancer cells; 2.5 mg/kg): downward trend
Mental state of the mice (HCT116 cancer cells; 2.5 mg/kg): depressed
Tumour weight (HCT116 cancer cells): significantly lower than that in the control group
Tumour volume at the end of the administration (HCT116 cancer cells): significantly smaller than that of the control
Tumour growth inhibition rate (HCT116 cancer cells; high-dose 2.5 mg/kg intraperitoneally): 55.82%
Tumour growth inhibition rate (HCT116 cancer cells; low-dose 1 mg/kg intraperitoneally): 50.83%
VEGF expression (VEGF [1]; CoCl2-induced hypoxia, 0.1 µM, control 568.1 pg/ml): 430.8 pg/mL
VEGF expression (VEGF [1]; CoCl2-induced hypoxia, 0.5 µM, control 568.1 pg/ml): 397.5 pg/mL
VEGF expression (VEGF [1]; CoCl2-induced hypoxia, 1 µM, control 568.1 pg/ml): 328.8 pg/mL
Effect on the expression of VEGF (VEGF [1]): inhibited the expression of VEGF in a concentration-dependent manner
VEGF expression (VEGF [1]; normal oxygen conditions, 0.1 µM, control 531.5 pg/ml): 514.1 pg/mL
VEGF expression (VEGF [1]; normal oxygen conditions, 0.5 µM, control 531.5 pg/ml): 398.1 pg/mL
VEGF expression (VEGF [1]; normal oxygen conditions, 1 µM, control 531.5 pg/ml): 352.1 pg/mL
solubility at 1 h [2]: 11.8 µg/mL (≈ 23.2 µM)
Overall apoptosis rate (early apoptosis + late apoptosis) (MGC-803 cells [3]): 13%
Cells in G2 phase (MGC-803 cells [4]; 1 µM, 18 h, MGC-803, DMSO 15.05%): 37.01%
Cells in G1 phase (MGC-803 cells [4]; 1 µM, 18 h, MGC-803): 44.77%
Phase in which the cell cycle is blocked (MGC-803 cells [4]): G2 phase
100% mortality concentration (zebrafish larvae; zebrafish larvae, exposed for 72 h): 0.1 µM
Concentrations causing acute toxicity in zebrafish larvae (zebrafish larvae): higher than 0.1 μM
Morphological changes in tumour tissue (HE) (tumour tissue): tumour tissue structure was seriously damaged and the cell necrosis was obvious
IC50 (HCT-116): 320 to 390 nM
TNF-α content of tumour mice (TNF-α): decreased the TNF-α content significantly in a dose-dependent manner
VEGF expression in tumour tissue (immunohistochemistry) (VEGF [5]): downregulated the VEGF expression significantly
